# Bioassay records deposited in PubChem by several laboratories.
# An excerpt weighted towards active compounds, which were near 12% of everything screened.
# Rad51 HR inh = Rad51 (human) homologous recombination inhibition | inhibition, % at 10 µM | hit rate 0.085% among 200,000 | Q06609 | AID 1385 | hRad51 DNA strand exchange, fluorescence dequenching;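 active = inhibition above 40% at the single screening dose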;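 also: 0% = DMSO control wells and 100% = blanks with heterologous ssDNA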
# Target sequence (Q06609 whole entry, looked up): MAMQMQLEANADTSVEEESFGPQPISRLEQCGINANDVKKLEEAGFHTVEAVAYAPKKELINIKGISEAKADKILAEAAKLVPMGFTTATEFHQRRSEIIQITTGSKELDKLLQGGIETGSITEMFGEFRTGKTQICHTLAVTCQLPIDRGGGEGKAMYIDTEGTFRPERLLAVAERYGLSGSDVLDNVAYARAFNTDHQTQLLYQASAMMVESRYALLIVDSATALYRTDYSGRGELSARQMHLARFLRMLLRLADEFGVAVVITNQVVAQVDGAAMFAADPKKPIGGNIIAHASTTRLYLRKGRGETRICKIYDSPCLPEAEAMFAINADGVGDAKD
#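 material = hRad51 filaments on single-stranded DNA | timing = filaments 15 min 37 °C, then compound 30 min | signal = FRET fluorescence dequenching, excitation 485 nm, emission 520 nm | benchmarks = control wells and blank wells on each plate | evaluation = percent inhibition relative to plate controls and blanks | compound = 10 µM final, single point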
# CHOP inh = CHOP inhibition in unfolded protein response; CHO-K1 CHOP-promoter luciferase, tunicamycin-induced, 15-18 h; inhibition, % at 10 µM; hit rate 3.8% among 220,000; AID 2732;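 active = compounds that reduced the stress-induced luciferase reporter signal by more than about 70% of percent inhibition, limit read from the data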;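 also: 0% = tunicamycin plus vehicle and 100% = wells without tunicamycin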
# Arbovirus inh = blocks arbovirus infection. arbovirus infection cell-based antiviral screen. inhibition, % at 10 µM. hit rate 0.37% among 200,000; in the data active = inhibition above about 30%
# PKD1 inh = PKD1 (human) kinase inhibition | Q15139 | PKD1 kinase fluorescence polarization assay | inhibition, % (concentration not given with the values) | hit rate 0.056% among 200,000
# Wee1 stabilizer = human Wee1 degradation inhibition, primary screen; hit rate 1.2% among 220,000; AID 1321; reporter increase, % at 5 µM; HeLa Luc-Wee1K328M stability, luciferase luminescence; 100% = proteasome inhibitor MG132 effect; P30291;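 active = activation above the mean of all tested compounds plus 3 SD, set per screening run, cut at about 8.8% in these data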;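 also: cells exposed to compound for 20 h before luminescence read; 0% = DMSO alone and 100% = MG132 at 30 µM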
# Lmaj promast = reduces viability of Leishmania major promastigotes; hit rate 9% among 200,000; inhibition, % at 10 µM; resazurin fluorescence viability;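 also: promastigotes grown with compound for 44 hours at 28 °C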
# CHOP confirm = confirmation of CHOP induction inhibitors | shares compounds with CHOP inh | CHO-CHOP promoter luciferase reporter, tunicamycin-induced, luminescence | inhibition, % at 10 µM | hit rate 45% among 2,100 | AID 504437;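 active = mean of three repeat readings of reporter signal inhibition above a set limit, cut at about 70% in these data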;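 also: 0% = tunicamycin plus vehicle and 100% = wells lacking tunicamycin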
# An asterisk follows results filed as active; x = not tested or not shown. Rule as the data show it, unless noted: active = inhibition above about 50%; inactive = the rest.
SMILES,Rad51 HR inh,CHOP inh,Arbovirus inh,PKD1 inh,Wee1 stabilizer,Lmaj promast,CHOP confirm
O=c1[nH]cc(C(F)(F)F)cc1NS(=O)(=O)c1ccccc1[N+](=O)[O-],4,24,16,-1,-2,-3,x
Cc1ccc(NC(=O)CCCN2C(=O)/C(=C/C=C/c3ccccc3)SC2=S)cc1,x,58,-13,-2,2,3,x
O=c1c2c(-c3ccccc3)csc2nc2c3ccccc3c(NCCN3CCOCC3)nn12,6,106*,-37,0,1,100*,-24
O=C(c1ccco1)N1CCN(c2c(-c3ccccc3)c3cc(Cl)ccc3[nH]c2=O)CC1,5,97*,-32,1,0,20,115*
Cc1cc(C)nc(NNC(=O)c2ccccc2O)n1,3,4,8,-6,-2,-3,x
O=C(Nc1nnc(-c2ccccc2Cl)o1)c1nc2ccccc2s1,8,99*,-33,-3,3,-6,-9
Cc1cc([N+](=O)[O-])nn1CCCC(=O)Nc1cc(Cl)ccc1Cl,8,-16,-7,-8,-4,13,x
CCC(C)Sc1nc2c(c(=O)[nH]c(=O)n2C)n1Cc1ccc(Cl)cc1 (stereo unspecified),4,98*,21,0,-2,0,103*
CCOC(=O)CCc1c(C(=O)OCC)[nH]c(CC)c1C(=O)OCc1ccccc1,0,55,x,x,-1,x,x
COc1cccc(NC(=O)c2nc3nc(C)cc(C(F)F)n3n2)c1,-1,19,-2,3,-3,-5,x
O=C(c1ccccc1)c1n[nH]c(-c2ccccc2)cc1=O,-4,-16,9,-4,-2,-11,x
NC(=O)CC(NC(=O)Cc1cccc2ccccc12)c1ccc(NC2CCCCC2)c([N+](=O)[O-])c1 (stereo unspecified),-5,105*,x,x,x,x,13
Cc1ccc2sc(N(CCCN(C)C)C(=O)c3nc4ccccc4s3)nc2c1C,0,104*,-22,-2,7,37,96*
Cc1cc(C)c(S(=O)(=O)NCCn2ccc3ccccc32)c(C)c1,3,107*,10,-10,0,-5,24
Cc1[nH]c2ccccc2c1/C=N/NC(=O)C1CC1(c1ccccc1)c1ccccc1 (stereo unspecified),-7,106*,-35,-5,-1,99*,101*
CN(C)c1ccc(-c2nc3ccccn3c2/N=C/c2ccc(Br)cc2)cc1,-1,98*,-28,0,1,99*,75*
O=[N+]([O-])c1ccc(/C=N/N=C/c2ccc([N+](=O)[O-])o2)o1,-5,108*,-34,-8,-1,100*,134*
COC(=O)c1[nH]c2ccc(C)cc2c1NC(=O)Nc1ccc(OC)cc1,-9,101*,-7,16,-1,-3,37
CC(c1cccs1)N(C(=O)Nc1ccccc1)C1CCCCC1 (stereo unspecified),2,44,9,-4,-2,38,x
N=C(SC1CC(=O)N(c2ccc(F)cc2)C1=O)N1N=C(c2ccccc2)CC1c1ccccc1 (stereo unspecified),8,66,-12,-8,-3,16,x
O=C(Nc1ccc(Cl)c(C(F)(F)F)c1)NC1CC2CCCC(C1)N2Cc1ccccc1 (stereo unspecified),5,101*,-33,-1,-2,100*,98*
O=S1(=O)C=C(Sc2nc3ccccc3s2)c2ccccc21,7,x,-29,-5,3,100*,115*
O=C(O)CC(NC(=O)C(c1ccccc1)c1ccccc1)c1ccc(F)cc1 (stereo unspecified),x,8,5,-3,-1,-6,x
COc1ccccc1CNC(=O)c1ccc(OC(C)C)cc1,-19,9,-3,0,-1,-3,x
Cc1cccc(C(=O)c2cnc3ccccc3c2-c2ccccc2)c1,1,102*,-4,2,0,21,77*
SMILES,Rad51 HR inh,CHOP inh,Arbovirus inh,PKD1 inh,Wee1 stabilizer,Lmaj promast,CHOP confirm
O=[N+]([O-])c1ccc(-c2nn(-c3ccccc3)cc2/C=N/n2c(-c3cccs3)n[nH]c2=S)cc1,8,102*,x,x,3,x,101*
Cc1cc(-c2[nH]nc3c2C(c2ccc(Cl)cc2)C(C#N)=C(N)O3)c(C)s1 (stereo unspecified),5,103*,2,1,0,4,104*
CCN(CC)Cc1c(NC(=O)c2ccccc2)sc(C)c1C,2,-8,-1,0,3,21,x
Cc1ccc(NC(=O)COc2ncnc3c(Cl)cc(Cl)cc23)cc1[N+](=O)[O-],3,104*,5,-3,-1,48,4
O=[N+]([O-])c1ccn(-c2nc(-c3cccs3)cc(C(F)(F)F)n2)n1,0,14,6,4,1,28,x
CCOC(=O)c1ccc(CN(Cc2ccccc2)S(=O)(=O)c2cccc([N+](=O)[O-])c2)cc1,-4,-17,1,8,-2,7,x
CCOC(=O)c1c(C2COc3ccccc3O2)csc1NC(=O)c1ccccc1 (stereo unspecified),11,2,8,-10,5,7,x
CC(C)C[C@H](NC(=O)NCc1ccc(F)cc1)C(=O)O,-20,-10,x,x,2,x,x
Cc1cc(C(=O)CSc2nncn2C)c(C)n1-c1ccccc1,0,4,-2,5,-2,3,x
CCOC(=O)c1c(N)sc(C(O)(C(F)(F)F)C(F)(F)F)c1-c1ccc(Cl)cc1,-7,98*,-34,-4,-1,29,121*
CC(C)Oc1cc(NC(=O)CS(=O)CC(=O)N(C)C)c(Cl)cc1Cl (stereo unspecified),x,14,-1,5,2,5,x
O=C(CCl)N(c1ccccc1)c1c[nH]c2ccccc12,13,x,-26,-4,1,97*,-29
CCN(CC)c1ccc(S(=O)(=O)N2CCOCC2)cc1NC(=O)CSc1n[nH]c(N)n1,-12,-6,x,x,-4,x,x
Cc1ccc(-n2c(N)c(C(=O)Nc3c(C)n(C)n(-c4ccccc4)c3=O)c3nc4ccccc4nc32)cc1,-3,107*,-41,5,-2,60*,55
CS(=O)(=O)N(CCC#N)Cc1ccc(/C=C2\C(=O)Nc3ccccc32)o1,3,21,21,10,-4,7,x
CC(C)Cn1c(/C=C/c2ccccc2)nc2ccccc21,-6,48,-23,6,-1,46,x
CC(C)(C)c1ccc(O)c(N=Cc2cc(Br)ccc2O)c1,-44,98*,-1,-3,-1,29,112*
Oc1ccc(N=Nc2cccc(C(F)(F)F)c2)cc1C=Nc1ccc(N2CCOCC2)cc1,17,104*,-27,-3,-3,91*,73*
O=C1N=C2N(CCN3CCCCC3)c3ccccc3N2/C1=C\c1ccc([N+](=O)[O-])o1,3,107*,-34,-8,-1,100*,-27
